PubChem BioAssay AID624067 (The Scripps Research Institute Molecular Screening Center, 2012)
Where “and” joins values, the source holds several entries; their conditions need not be identical. Equal entries are not always repeated.

target: Insulin-degrading enzyme (Homo sapiens) (UniProt P14735); assay: inhibitors of wild-type recombinant IDE, late-stage follow-up, counter-screen for IDE inhibitor project, biochemical, fluorescence polarization, run by assay provider (AID 624067); conditions: FAbetaB cleavage
Outline: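 Material: recombinant WT human IDE. Input: IDE at 1 nM final, approximately EC80. Medium: HEPES pH 7.4, NaCl, MgCl2, 0.1% BSA. Compound dosing: 10 semi-log points, top 100 µM. Schedule: enzyme reaction at 22 °C. Measured by: fluorescence polarization (ex 485 nm, em 525 nm) after avidin/1,10-phenanthroline stop. Benchmarks: high control Ii1.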

Insulin-degrading enzyme (Homo sapiens), sequence (P14735 whole entry, looked up): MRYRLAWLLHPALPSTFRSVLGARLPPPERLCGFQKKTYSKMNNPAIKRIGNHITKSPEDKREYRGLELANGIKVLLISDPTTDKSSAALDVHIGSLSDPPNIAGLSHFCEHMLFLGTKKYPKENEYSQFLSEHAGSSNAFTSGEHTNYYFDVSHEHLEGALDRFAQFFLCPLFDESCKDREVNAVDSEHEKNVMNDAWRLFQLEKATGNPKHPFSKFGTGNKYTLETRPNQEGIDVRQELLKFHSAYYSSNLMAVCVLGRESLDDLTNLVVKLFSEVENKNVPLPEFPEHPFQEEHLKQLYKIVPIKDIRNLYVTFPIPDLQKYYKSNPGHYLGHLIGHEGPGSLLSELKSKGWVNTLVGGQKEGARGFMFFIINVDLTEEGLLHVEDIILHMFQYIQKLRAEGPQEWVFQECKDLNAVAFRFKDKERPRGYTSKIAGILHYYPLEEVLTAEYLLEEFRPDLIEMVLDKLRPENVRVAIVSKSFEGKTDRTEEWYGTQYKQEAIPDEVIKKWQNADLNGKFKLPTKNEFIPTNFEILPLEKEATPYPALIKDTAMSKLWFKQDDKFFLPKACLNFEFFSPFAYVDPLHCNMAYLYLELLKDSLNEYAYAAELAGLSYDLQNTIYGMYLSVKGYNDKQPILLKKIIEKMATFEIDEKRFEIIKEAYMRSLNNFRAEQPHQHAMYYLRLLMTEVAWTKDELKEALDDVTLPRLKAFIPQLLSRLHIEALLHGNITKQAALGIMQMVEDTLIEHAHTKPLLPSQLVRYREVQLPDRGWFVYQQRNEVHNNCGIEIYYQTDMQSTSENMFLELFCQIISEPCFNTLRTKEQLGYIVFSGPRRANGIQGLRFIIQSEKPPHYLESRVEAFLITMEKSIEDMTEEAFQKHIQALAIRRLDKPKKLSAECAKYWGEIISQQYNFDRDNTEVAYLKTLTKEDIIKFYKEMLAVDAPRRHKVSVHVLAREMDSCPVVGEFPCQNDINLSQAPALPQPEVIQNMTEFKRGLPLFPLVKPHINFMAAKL

Row | Structure (SMILES) | IC50
1 | O=C(Nc1cccc(C(F)(F)F)c1)c1csc(-c2ccncc2)n1 | 5.3 µM
2 | Cc1cccc(-c2nnc(SCc3nc4ccccc4[nH]3)n2Cc2ccco2)c1 | 5.7 µM and 8.9 µM
3 | COc1ccc(C(=O)N2CCN(C(=O)C3COc4ccccc4O3)CC2)cc1OC (stereo not given) | 1.9 µM and > 33 µM (inactive)
4 | Clc1cccc(-c2nnc(SCc3nc4ccccc4[nH]3)n2Cc2ccco2)c1 | 3.9 µM
5 | O=c1c2ccccc2sn1-c1cc(S(=O)(=O)N2CCOCC2)ccc1N1CCOCC1 | 1.4 µM
